From PubChem BioAssay
NadD inh = inhibitors of Staphylococcus aureus NadD; purified NadD enzyme, colorimetric absorbance read-out; inhibition, % at 20 µM; 0.78% of 360,000 active; in the data active means inhibition above about 26%
SENP1 FRET inh = blocks the human SENP1 SUMO protease catalytic domain | Q9P0U3 | recombinant SENP1 catalytic domain, CyPet-SUMO1-YPet FRET cleavage | inhibition, % at 10 µM | 0.21% of 360,000 active;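 active means inhibition at least 30% at 10 µM, raw YFP signal under a set limit, fluorescence ratio 0.5 to 1.5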;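 further: 0% = enzyme with DMSO and 100% = no enzyme wells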
Target sequence (Q9P0U3 419-644 limits assumed): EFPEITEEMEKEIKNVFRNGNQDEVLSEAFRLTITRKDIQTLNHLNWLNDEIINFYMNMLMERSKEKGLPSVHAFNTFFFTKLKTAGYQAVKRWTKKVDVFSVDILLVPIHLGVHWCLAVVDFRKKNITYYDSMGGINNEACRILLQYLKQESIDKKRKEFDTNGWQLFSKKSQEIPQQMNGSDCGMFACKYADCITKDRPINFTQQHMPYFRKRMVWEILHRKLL
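Assay system: hSENP1 catalytic domain, recombinant. Amount: SENP1 enzyme, 20 pM final. Schedule: 50 min reaction, RT, dark. Technique: FRET, CFP and YFP emission. Control set: no-enzyme wells low, DMSO-plus-enzyme wells high control.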
NR3A LBD binder = NR3A (human) ligand-binding domain modulation. NR3A LBD differential scanning fluorimetry, Tm shift; 0% = protein alone, 100% = glycine-bound protein. Tm shift relative to glycine control, % at 25 µM. 2.5% of 340,000 active;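 active means melting temperature shift of at least 10% of the positive control shift, at one fixed dose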
UCH37 inh = human UCH37 deubiquitinating enzyme inhibition; 0.33% of 330,000 active; AID 588478; purified proteasome/UCH37, Ub-AMC cleavage fluorescence; inhibition, % (test concentration not listed);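 active means mean inhibition over replicate wells above about 20%, limit read from the data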;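 further: 0% = compound-free wells with enzyme and 100% = wells lacking proteasome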
Target sequence (Q9Y5K5 whole entry, looked up): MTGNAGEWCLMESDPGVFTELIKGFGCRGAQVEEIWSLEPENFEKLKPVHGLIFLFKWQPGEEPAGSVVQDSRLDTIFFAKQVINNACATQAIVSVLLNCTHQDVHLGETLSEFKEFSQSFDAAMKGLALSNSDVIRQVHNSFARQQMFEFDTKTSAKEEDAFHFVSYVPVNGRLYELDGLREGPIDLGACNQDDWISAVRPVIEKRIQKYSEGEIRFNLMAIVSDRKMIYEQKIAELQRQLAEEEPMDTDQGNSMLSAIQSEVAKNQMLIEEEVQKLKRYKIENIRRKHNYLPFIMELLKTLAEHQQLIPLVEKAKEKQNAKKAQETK
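Test system – human UCH37 enzyme supplied as purified proteasome complex · Incubation – 30 min preincubation with enzyme, 25 min cleavage at room temperature · Detection – AMC fluorescence from Ub-AMC cleavage, excitation 355 nm, emission 460 nm · Benchmarks – no-proteasome wells (full inhibition) and compound-free wells (no inhibition)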
ATG4B inh = blocks human ATG4B protease cleavage of LC3 substrate; ATG4B cleavage of LC3-PLA2, NBD-HPC fluorescence, 1 h; 0.51% of 340,000 active; inhibition, % at 8.33 µM; in the data active means inhibition above about 40%
* = called active by the depositor; . = no result given. Rows were chosen to be rich in hits. Some 3.6% of all compounds tested hit in one or more screens of this group.

SMILES	NadD inh	SENP1 FRET inh	NR3A LBD binder	UCH37 inh	ATG4B inh
O=C1N=C(O)CN1N=Cc1ccc(-c2ccc([N+](=O)[O-])cc2)o1	.	.	.	5	.
CCOc1ccc(N(CC(=O)NN=Cc2cc(Br)c(C)o2)S(C)(=O)=O)cc1	.	.	.	1	.
CC(=NNC(=O)c1ccn(C)n1)c1cccc(NC(=O)c2ccc(C)s2)c1	.	.	.	-1	.
Cc1cccc2c(N=Nc3ccc(S(=O)(=O)Nc4ccc(Cl)cc4)cc3[N+](=O)[O-])c(O)[nH]c12	33*	5	-3	9	3
O=[N+]([O-])c1ccccc1S(=O)(=O)Oc1ccccc1C=Nn1cnnc1	.	.	.	3	.
[N-]=C=C1C(=O)NC(=O)C([n+]2ccc(-c3ccncc3)cc2)C1c1ccccc1C(F)(F)F (stereo not given)	0	-19	2	.	-2
Cn1nc(-c2ccccc2)cc1NC(=O)Nc1ccc(C(C)(C)C)cc1	4	1	17*	3	-11
CCOC(=O)c1ccc(Nc2cc(C)nc(-c3ccccc3O)n2)cc1	1	-2	35*	-17	-8
CC(CC(=O)Nc1ccc(C)c(Cl)c1)=NNC(=O)Cc1cccs1	.	.	.	4	.
CC(OC(=O)c1ccc(Cl)c(S(N)(=O)=O)c1)C(=O)NCc1ccc2c(c1)OCO2 (stereo not given)	-6	1	14*	1	-8
CC(Cn1nc([N+](=O)[O-])cc1C)=NNC(=O)c1ccc(O)cc1O	.	.	.	4	.
CCc1nn2cc(C(=O)c3cc(Cl)ccc3O)cnc2c1-c1ccc(F)cc1	7	-7	27*	8	14
COC(=O)c1ccc(NC(=O)c2cccc(NC(=O)c3ccco3)c2)cc1	-4	1	-6	5	-9
CC(C)(C)[C@@H]1CCC(=O)N(CC[C@H](N=[N+]=[N-])c2ccccc2)CC1	-1	-3	0	28*	-2
Cc1cc(C)c(NC(=S)NC(NC(=O)c2ccccc2)C(Cl)(Cl)Cl)c(C)c1 (stereo not given)	3	3	6	2	-9
CN1C(=O)/C(=C\c2cccc(OCc3ccccc3)c2)SC1=S	3	2	0	5	9
N#CC(C#N)=NNc1ccc(S(=O)(=O)N2CCCCC2)cc1	5	2	12*	8	-8
COc1ccc(/C(N)=N/OC(=O)Cc2cccs2)cc1	0	2	11*	-1	1
COCCn1c(SCC(=O)N2CCC(C)CC2)nc2c(c1=O)SCC2	-2	-5	11*	4	-5
CC(=O)Nc1ccc(NC(=O)c2cccc(-c3cc4ccccc4oc3=O)c2)cc1	3	-2	-4	0	0
COCCNC(=O)C(=O)NCC1OCCN1S(=O)(=O)c1ccc(C)cc1 (stereo not given)	-2	1	14*	2	0
CCCCCCCCC(=O)NN=C(C)c1ccc(O)cc1O	.	.	.	-21	.
Nc1nnn(CC(=O)NN=Cc2ccc(Cl)cc2Cl)n1	.	.	.	2	.
COc1ccc(/C(N)=N/OC(=O)Cc2cccs2)cc1OC	-3	-1	-3	2	-6
O=C(Cn1nnc(-c2ccccc2NC(=O)c2ccco2)n1)Nc1ccccc1	-6	-2	3	-1	-2
SMILES	NadD inh	SENP1 FRET inh	NR3A LBD binder	UCH37 inh	ATG4B inh
O=C1NN(c2ccc(Br)cc2)C(=O)/C1=C\c1ccc(O)cc1O	-5	-100	28*	.	9
CC(C)c1onc(C(=O)Nc2cccc(Cl)c2)c1[N+](=O)[O-]	1	1	20*	5	12
C#CCOCCOCCOCCNc1nc(N2CCN(C(=O)CCCCCCCCCCNC(=O)Cn3cc(CCCCCN)nn3)CC2)nc(N2CCN(C(=O)CCCCCCCCCCNC(=O)[C@H]([C@@H](C)CC)n3cc(CCCCCN)nn3)CC2)n1	26	0	28*	.	20
COc1cc(C(=O)Nc2ccc3c(c2)Cc2cc(NC(=O)c4cc(OC)c(OC)c(OC)c4)ccc2-3)cc(OC)c1OC	-5	1	24*	-5	-1
O=C(Nc1nncs1)c1cccc(S(=O)(=O)N2CCc3ccccc32)c1	2	1	-17	-1	-7
N#CC1=C(SCC(=O)c2cc3ccccc3oc2=O)NC(=O)C(C#N)C12CCCC2 (stereo not given)	12	-14	6	2	10
O=c1[nH]c2cc(Br)cnc2nc1C=C(O)c1ccc(F)cc1	.	.	.	8	.
Cc1ccc(C(=O)CSc2nsc(C)c2C#N)cc1	-10	-4	15*	3	-6
Cc1cccc(NS(=O)(=O)c2ccc(C(=O)N3CCCC3)cc2)c1C	-1	0	19*	1	-9
CCn1nc(C)c(CN2CCC(n3nccc3NC(=O)CCCc3ccccc3)CC2)c1C	-9	1	-4	1	-7
Cc1nc2cc(C(F)(F)F)ccc2n1CCNc1nc(-c2ccc([N+](=O)[O-])c(Cl)c2)cs1	29	4	25*	1	7
COc1cccc(Nc2nc(-c3ccccc3O)nc3ccccc23)c1	2	0	32*	5	-10
O=C(N=c1ccn(-c2nc3ccccc3nc2NS(=O)(=O)c2ccccc2)cc1)c1cccs1	19	-28	0	1	-22
COC(=O)c1ccc(C=NNC(=O)C(=O)NCc2ccccc2)cc1	.	.	.	5	.
O=C(O)/C=C/c1cccc(NC(=O)Nc2ccc([N+](=O)[O-])cc2)c1	-6	0	18*	10	-2
CCOC(=O)C1C(=NO)CC(C)(O)C(C(=O)OCC)C1c1ccc(OC)c(OC)c1 (stereo not given)	.	.	.	4	.
Cc1ccc(/C=C2\SC(N3CCN(C(c4ccccc4)c4ccccc4)CC3)=NC2=O)o1	59*	-2	7	6	12
COc1ccc(O)c(C=NNC(=S)Nc2cccc(S(=O)(=O)N(C)C)c2)c1	.	.	.	-65	.
S=C(NCCc1ccccc1)Nc1ccc(Br)cc1	-5	0	33*	6	-6
S=C(Nc1ccccc1)Nc1ccc(OCc2ccc(Cl)cc2Cl)cc1	5	2	14*	4	2
CCOC(=O)c1ccc(NC(=O)c2ccc(NC(=O)c3ccccc3)cc2)cc1	1	2	30*	0	-5
O=C(CSc1nc(-c2ccccc2)nc2ccc(F)cc12)Nc1ccc(C(=O)O)cc1	11	-5	16*	15	4
COc1cccc(C=NNC(=O)CNC(=O)c2ccco2)c1O	.	.	.	4	.
C/C(CC(=O)Nc1ccc(Cl)c(C(F)(F)F)c1)=N\NC(=O)c1cc2ccccc2cc1O	36*	-29	30*	.	12
S=C(NN=C1C2CN3CCN(C2)CC1(c1ccccc1)C3)Nc1ccccc1	.	.	.	7	.
Cc1ccnc(SCCn2c(N3CCC(C)CC3)nc3c2c(=O)[nH]c(=O)n3C)n1	-2	1	13*	.	-2
CCOc1cc(C=NNC(=O)NN(C)c2ncc(C(F)(F)F)cc2Cl)ccc1O	.	.	.	5	.
Cc1cccc(COc2ccc(C=NNC(=O)c3nnn(-c4nonc4N)c3CN3CCCCC3)cc2)c1	.	.	.	-2	.
CCCCCC(=O)N1CC2(CC(c3cccc(NC(=O)COc4ccc(Cl)cc4)c3)=NO2)C[C@@H]1C(N)=O (stereo not given in full)	7	1	-11	-1	-11
COCCN1Cc2cccc(C(=O)Nc3cccc(OC)c3)c2C1=O	-2	1	19*	2	-9
